Results from ChEMBL document CHEMBL1268941, “Bromophenols as Candida albicans isocitrate lyase inhibitors” (Bioorg Med Chem Lett, 2010).
In brackets after ≈: the same amount, converted by molar mass.

What was measured:
Salmonella typhimurium = assay: Antimicrobial activity against Salmonella Typhimurium ATCC 14028 after 24 hrs by broth dilution method; type: functional, Salmonella enterica subsp. enterica serovar Typhimurium; settings: Salmonella enterica, ATCC 14028, 24 h
Outline: (§1)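 Test bacteria grown overnight at 37 °C in LB broth, centrifuged and washed twice in sterile distilled water. Compound stocks made in DMSO and diluted in broth. Each microtiter well received 10 µl of broth holding about 10⁵ cfu/ml of bacteria. Plates incubated 24 h at 37 °C. Read-out was the MIC.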

[1] = system: Trichophyton mentagrophytes; assay: Antimicrobial activity against Trichophyton mentagrophytes IFO 40996 after 48 to 72 hrs by broth dilution method; type: functional
Outline: (§2)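 For C. albicans, cells were grown 48 h at 28 °C in YPD broth (1% yeast extract, 2% peptone, 2% dextrose), centrifuged and washed twice in sterile distilled water. A. fumigatus, T. rubrum and T. mentagrophytes were grown on potato dextrose agar for 2 weeks at 28 °C. Compound stocks made in DMSO. Microtiter plates incubated 48–72 h at 28 °C. Read-out was the MIC.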

Staphylococcus aureus = assay: Antimicrobial activity against Staphylococcus aureus ATCC 6538p after 24 hrs by broth dilution method; type: functional; outline: as §1
Isocitrate lyase = Isocitrate lyase (Candida albicans, UniProt Q9P8Q7); assay: Inhibition of Candida albicans ATCC 10231 isocitrate lyase
Isocitrate lyase, sequence (Q9P8Q7 whole entry): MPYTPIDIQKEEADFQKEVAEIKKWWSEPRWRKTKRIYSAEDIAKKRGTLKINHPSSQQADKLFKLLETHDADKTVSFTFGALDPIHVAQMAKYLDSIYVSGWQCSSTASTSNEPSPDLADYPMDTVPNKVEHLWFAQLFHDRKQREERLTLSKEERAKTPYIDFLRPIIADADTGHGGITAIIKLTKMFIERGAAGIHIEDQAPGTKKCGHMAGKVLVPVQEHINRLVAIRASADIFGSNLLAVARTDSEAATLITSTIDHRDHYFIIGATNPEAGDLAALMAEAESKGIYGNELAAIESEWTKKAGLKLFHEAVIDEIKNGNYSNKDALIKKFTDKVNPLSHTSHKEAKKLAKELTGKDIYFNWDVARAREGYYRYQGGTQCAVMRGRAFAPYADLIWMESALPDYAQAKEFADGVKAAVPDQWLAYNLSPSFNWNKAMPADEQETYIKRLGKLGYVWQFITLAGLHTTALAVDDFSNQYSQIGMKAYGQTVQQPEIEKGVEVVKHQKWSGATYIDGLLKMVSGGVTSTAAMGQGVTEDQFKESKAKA

Candida albicans = assay: Antimicrobial activity against Candida albicans ATCC 10231 after 48 to 72 hrs by broth dilution method; type: functional; outline: as §2
Aspergillus fumigatus = assay: Antimicrobial activity against Aspergillus fumigatus HIC 6094 after 48 to 72 hrs by broth dilution method; type: functional; outline: as §2
Bacillus subtilis = assay: Antimicrobial activity against Bacillus subtilis ATCC 6633 after 24 hrs by broth dilution method; type: functional; settings: ATCC 6633, 24 h; outline: as §1
Proteus vulgaris = assay: Antimicrobial activity against Proteus vulgaris ATCC 3851 after 24 hrs by broth dilution method; type: functional; settings: ATCC 3851, 24 h; outline: as §1
Micrococcus luteus = assay: Antimicrobial activity against Micrococcus luteus IFO 12708 after 24 hrs by broth dilution method; type: functional; settings: IFO 12708, 24 h; outline: as §1
Trichophyton rubrum = assay: Antimicrobial activity against Trichophyton rubrum IFO 9185 after 48 to 72 hrs by broth dilution method; type: functional; outline: as §2

| SMILES | MIC (Salmonella typhimurium) [µg/mL] | MIC [1] [µg/mL] | MIC (Staphylococcus aureus) [µg/mL] | IC50 (Isocitrate lyase) [µM] | MIC (Candida albicans) [µg/mL] | MIC (Aspergillus fumigatus) [µg/mL] | MIC (Bacillus subtilis) [µg/mL] | MIC (Proteus vulgaris) [µg/mL] | MIC (Micrococcus luteus) [µg/mL] | MIC (Trichophyton rubrum) [µg/mL] |
| --- | --- | --- | --- | --- | --- | --- | --- | --- | --- | --- |
| Oc1cc(Br)c(Cc2cc(O)c(O)cc2Br)cc1O | 25 (≈ 64.1 µM) | 50 (≈ 128 µM) | 25 (≈ 64.1 µM) | 46.2 | > 100 | > 100 | 25 (≈ 64.1 µM) | 25 (≈ 64.1 µM) | 12.5 (≈ 32 µM) | > 100 |
| Oc1cc(Br)c(CCc2cc(O)c(O)c(Br)c2Br)cc1O | 100 (≈ 207 µM) | > 100 | 100 (≈ 207 µM) | 14.8 | 100 (≈ 207 µM) | > 100 | 50 (≈ 104 µM) | 100 (≈ 207 µM) | 100 (≈ 207 µM) | > 100 |
| Oc1cc(Cc2cc(O)c(O)c(Br)c2Br)c(Br)c(Br)c1O | 50 (≈ 91.3 µM) | 1.56 (≈ 2.85 µM) | 25 (≈ 45.6 µM) | 18.4 | 1.56 (≈ 2.85 µM) | 0.78 (≈ 1.42 µM) | 25 (≈ 45.6 µM) | 50 (≈ 91.3 µM) | 25 (≈ 45.6 µM) | 1.56 (≈ 2.85 µM) |
| Oc1ccc(CCc2ccc(O)c(O)c2)cc1O | 100 (≈ 406 µM) | 100 (≈ 406 µM) | 50 (≈ 203 µM) | 58.5 | > 100 | > 100 | 100 (≈ 406 µM) | 100 (≈ 406 µM) | 100 (≈ 406 µM) | > 100 |
| Oc1cc(Br)c(COCc2cc(O)c(O)c(Br)c2Br)cc1O | > 100 | > 100 | > 100 | 15.6 | > 100 | > 100 | > 100 | > 100 | > 100 | > 100 |
| CC1(C)S[C@@H]2[C@H](NC(=O)[C@H](N)c3ccccc3)C(=O)N2[C@H]1C(=O)O [AMPICILLIN] | 1.56 (≈ 4.46 µM) | – | 1.56 (≈ 4.46 µM) | – | – | – | 1.56 (≈ 4.46 µM) | 3.12 (≈ 8.93 µM) | 3.12 (≈ 8.93 µM) | – |
| Oc1ccc(COCc2ccc(O)c(O)c2)cc1O | > 100 | > 100 | > 100 | > 381 | > 100 | > 100 | > 100 | > 100 | > 100 | > 100 |
| O=C(c1ccc(O)c(O)c1)c1ccc(O)c(O)c1 | > 100 | > 100 | > 100 | 22.6 | > 100 | > 100 | > 100 | > 100 | > 100 | > 100 |
| O=C(c1cc(O)c(O)c(Br)c1)c1cc(O)c(O)c(Br)c1Br | 100 (≈ 207 µM) | > 100 | 100 (≈ 207 µM) | 2.65 | 100 (≈ 207 µM) | > 100 | 50 (≈ 104 µM) | 100 (≈ 207 µM) | 50 (≈ 104 µM) | > 100 |
| O=C(c1cc(O)c(O)c(Br)c1)c1cc(O)c(O)c(Br)c1 | > 100 | > 100 | > 100 | 8.89 | > 100 | > 100 | 100 (≈ 248 µM) | > 100 | 100 (≈ 248 µM) | > 100 |
| Oc1cc(Oc2cc(O)c(O)c(Br)c2Br)c(Br)c(Br)c1O | 50 (≈ 90.9 µM) | 25 (≈ 45.5 µM) | 50 (≈ 90.9 µM) | 11.6 | 25 (≈ 45.5 µM) | 25 (≈ 45.5 µM) | 25 (≈ 45.5 µM) | 25 (≈ 45.5 µM) | 50 (≈ 90.9 µM) | 12.5 (≈ 22.7 µM) |
| Oc1cc(COCc2cc(O)c(O)c(Br)c2Br)c(Br)c(Br)c1O | > 100 | > 100 | > 100 | 28.1 | > 100 | > 100 | > 100 | > 100 | > 100 | > 100 |
| Oc1cc(Br)c(Oc2cc(O)c(O)cc2Br)cc1O | 100 (≈ 255 µM) | > 100 | 100 (≈ 255 µM) | 30.9 | > 100 | > 100 | 100 (≈ 255 µM) | 100 (≈ 255 µM) | 50 (≈ 128 µM) | > 100 |
| C[C@@H]1[C@H](O)[C@@H](C)/C=C/C=C/C=C/C=C/C=C/C=C/C=C/[C@H](O[C@@H]2O[C@H](C)[C@@H](O)[C@H](N)[C@@H]2O)C[C@@H]2O[C@](O)(C[C@@H](O)C[C@@H](O)[C@H](O)CC[C@@H](O)C[C@@H](O)CC(=O)O[C@H]1C)C[C@H](O)[C@H]2C(=O)O [AMPHOTERICIN B] | – | 3.12 (≈ 3.38 µM) | – | – | 6.25 (≈ 6.76 µM) | 3.12 (≈ 3.38 µM) | – | – | – | 3.12 (≈ 3.38 µM) |
| Oc1ccc(Oc2cc(O)c(O)cc2Br)cc1O | 100 (≈ 319 µM) | > 100 | 100 (≈ 319 µM) | 68.2 | > 100 | > 100 | > 100 | > 100 | 100 (≈ 319 µM) | > 100 |
| Oc1cc(Br)c(CCc2cc(O)c(O)cc2Br)cc1O | 50 (≈ 124 µM) | 100 (≈ 247 µM) | 50 (≈ 124 µM) | 21.2 | 50 (≈ 124 µM) | 50 (≈ 124 µM) | 50 (≈ 124 µM) | 50 (≈ 124 µM) | 50 (≈ 124 µM) | 50 (≈ 124 µM) |
| Oc1ccc(Oc2ccc(O)c(O)c2)cc1O | 100 (≈ 427 µM) | > 100 | 50 (≈ 213 µM) | > 100 | > 100 | > 100 | > 100 | > 100 | 100 (≈ 427 µM) | > 100 |
